Published values gathered from unrelated publications.
Each line is one published result; the experiments were not run side by side. pIC50: −log10 of the molar value.
Cell line: MCF7
Effect on: cell growth or viability

Structure (SMILES) | method | time | endpoint | value
O=[N+]([O-])c1ccc(NC(=S)N/N=C/c2cccc3cc4ccccc4nc23)cc1 | MTT | 48 h | pIC50 | < 4.30
O=[N+]([O-])c1cc(Br)c(O)c(C=NNc2ccccc2)c1 | MTT | 24 h | pIC50 | 5.19
Cc1nc2ccc(-c3ccc(F)c(F)c3)cc2c(O)c1C(=O)O | MTT | 48 h | pIC50 | ≤ 4.00
O=C1C(=Nc2ccccc2I)c2ccccc2N1Cc1cccc(Cl)c1 | MTT | 48 h | pIC50 | 4.87
CN(C)C(=O)Nc1nc2c(Cl)cc(Cl)cc2c(=O)n1-c1ccccc1 | MTT | 48 h | pIC50 | < 3.70
CCCCCCCNC1=C(n2cncn2)C(=O)c2ccccc2C1=O | MTT | 24 h | IC50 | 22.3 µg/mL
O=C(NCc1ccc(OC(F)(F)F)cc1)c1cn(Cc2ccc(F)cc2)c2ccc(Oc3ccccc3)cc2c1=O | MTT | 24 h | pIC50 | 3.47
CN1CCc2c(c3ccccc3n2Cc2ccc(C(=O)NO)cc2)C1 | CCK-8 | 48 h | pIC50 | 4.56
C/C(=N\C(=N)/N=C(\C)c1c(O)c2ccccc2oc1=O)c1c(O)c2ccccc2oc1=O | MTT | 48 h | pIC50 | 4.71
O=c1[nH]cc(F)c(=O)[nH]1 | MTT | 48 h | pIC50 | 4.95
CC(=O)O[C@@]12CO[C@@H]1C[C@H](O)[C@@]1(C)C(=O)[C@H](O)C3=C(C)[C@@H](OC(=O)[C@H](O)[C@@H](NC(=O)OC(C)(C)C)c4ccccc4)C[C@@](O)([C@@H](OC(=O)c4ccccc4)[C@H]21)C3(C)C | MTT | 48 h | pIC50 | 4.03
COc1cccc(NC(=S)N/N=C/c2cccc3cc4ccccc4nc23)c1 | MTT | 48 h | pIC50 | < 4.30
O=C1CS/C(=N\c2cc(C(F)(F)F)ccc2-c2nnc(N3C(=O)CS/C3=N\c3ccc(Cl)cc3)s2)N1c1ccc(Cl)cc1 | MTT | – | pIC50 | 4.28
O=C(NO)Nc1nc2c(Cl)cc(Cl)cc2c(=O)n1-c1ccccc1 | MTT | 48 h | pIC50 | < 3.70
O=C(O)c1nn(Cc2ccc(Cl)cc2Cl)c2ccccc12 | – | 48 h | pIC50 | 3.95
O=C1C(=Nc2ccccc2I)c2ccccc2N1Cc1ccc(Br)cc1 | MTT | 48 h | pIC50 | 5.06
CCCN1CC(Oc2ccc([C@@H]3c4[nH]c5ccccc5c4C[C@@H](C)N3CC(C)(C)F)cc2)C1 | – | – | pIC50 | 8.10
NS(=O)(=O)c1ccc(-n2nc(C(=O)NN3C(=O)c4ccccc4C3=O)cc2-c2ccccc2)cc1 | fluorescence | 48 h | pIC50 | 4.41
NNc1nc2ccc(Br)cc2c(=O)n1-c1ccc(Cl)cc1 | MTT | 48 h | pIC50 | 4.89
CC(=O)c1nc2ccccc2n1Cc1cn([C@@H]2OC[C@@H](O)[C@H](O)[C@H]2O)nn1 | LDH | 48 h | pIC50 | 5.68
NS(=O)(=O)c1ccc(-n2nc(-c3nnc(CCl)o3)cc2-c2ccccc2)cc1 | fluorescence | 48 h | pIC50 | 4.50
COc1ccc(N(Cc2nc(-c3ccc(F)cc3)cs2)C(=O)CCCCCC(=O)NO)cc1 | MTT | 72 h | pIC50 | 4.99
Cc1cccc(N=C2C(=O)N(Cc3ccccc3)c3ccccc32)c1 | MTT | 48 h | pIC50 | 5.09
c1ccc(Cn2nc(-c3ncc(-c4ccccc4)s3)c3ccccc32)cc1 | – | 48 h | pIC50 | 4.13
Cc1ccc(NNc2nc3ccc(Br)cc3c(=O)n2-c2ccccc2)cc1 | MTT | 48 h | pIC50 | < 3.70
O=C1C(=Nc2ccc(Cl)cc2)c2ccccc2N1Cc1cccc(Cl)c1 | MTT | 48 h | pIC50 | 5.03
C/C(=N\C(=O)/N=C(\C)c1c(O)c2ccccc2oc1=O)c1c(O)c2ccccc2oc1=O | MTT | 48 h | pIC50 | 4.84
COc1ccc2c(-c3nc(-c4ccccc4)no3)nn(Cc3ccncc3)c2c1 | – | 48 h | pIC50 | 4.06

Structure (SMILES) | method | time | endpoint | value
NS(=O)(=O)c1ccc(-n2nc(C(=O)NN=Cc3cccnc3)cc2-c2ccccc2)cc1 | fluorescence | 48 h | pIC50 | 4.47
CC(=O)O[C@@H]1[C@@H](OC(C)=O)[C@H](OC(C)=O)CO[C@H]1n1cc(Cn2c(C(C)=O)nc3ccccc32)nn1 | LDH | 48 h | pIC50 | 5.56
CCc1ccc(N=C2C(=O)N(Cc3ccccc3)c3ccccc32)cc1 | MTT | 48 h | pIC50 | 4.98
COc1cccc2c1C(=O)c1c(O)c3c(c(O)c1C2=O)C[C@@](O)(C(=O)CO)C[C@@H]3O[C@H]1C[C@H](N)[C@H](O)[C@H](C)O1 | – | 96 h | pIC50 | 6.84
O=C1Nc2ccccc2/C1=N/N=C/c1cccc([N+](=O)[O-])c1 | MTT | 24 h | IC50 | 48.9 µg/mL
Cc1cccc(N=C2C(=O)N(Cc3cccc(Cl)c3)c3ccccc32)c1 | MTT | 48 h | pIC50 | 5.67
CC(=O)OC[C@H]1O[C@@H](n2cc(Cn3c(C(=O)/C=C/c4ccc(F)cc4)nc4ccccc43)nn2)[C@H](OC(C)=O)[C@@H](OC(C)=O)[C@H]1OC(C)=O | LDH | 48 h | pIC50 | 5.61
CN(C)c1ccc(Nc2nc(-c3ccncc3)nc3c2CC(N)CC3)cc1 (stereo not shown) | MTT | – | pIC50 | 4.80
COc1cccc2c1C(=O)c1c(O)c3c(c(O)c1C2=O)C[C@@](O)(C(=O)CO)C[C@@H]3O[C@H]1C[C@H](N)[C@H](O)[C@H](C)O1 | MTT | 24 h | pIC50 | 4.73
O=C1CSC(=Nc2cc([N+](=O)[O-])ccc2[N+](=O)[O-])N1c1nnc(-c2ccc(C(F)(F)F)cc2N=C2SCC(=O)N2c2cc([N+](=O)[O-])ccc2[N+](=O)[O-])s1 | MTT | – | pIC50 | 4.08
COc1ccc2c(-c3ncc(-c4ccccc4)o3)nn(Cc3ccccc3)c2c1 | – | 48 h | pIC50 | 4.06
C[C@H]1[C@H](C)CC[C@]2(C(=O)O)CC[C@]3(C)C(=CC[C@@H]4[C@@]5(C)CC[C@H](O)C(C)(C)[C@@H]5CC[C@]43C)[C@H]12 | MTT | 24 h | pIC50 | 4.56
CCOC(=O)c1c(C)nc2ccc(-c3cccc(F)c3)cc2c1O | MTT | 48 h | pIC50 | 4.98
C/C(=N\C1CCCCC1/N=C(\C)c1c(O)c2ccccc2oc1=O)c1c(O)c2ccccc2oc1=O (stereo not shown) | MTT | 48 h | pIC50 | 4.18
O=C(C=Cc1ccc(OCCCOc2ccc(C=CC(=O)c3cccs3)cc2)cc1)c1cccs1 | MTT | 48 h | pIC50 | 4.52
O=[N+]([O-])c1ccc(O)c(C=NNc2ccc(C(F)(F)F)cc2)c1 | MTT | 24 h | pIC50 | 4.89
O=C1CS/C(=N\c2cc(C(F)(F)F)ccc2-c2nnc(N3C(=O)CS/C3=N\c3cc(O)cc(Br)c3)s2)N1c1cc(O)cc(Br)c1 | MTT | – | pIC50 | 4.13
COc1cc(C2C3=C(Nc4nc(SC)[nH]c(=O)c42)c2ccccc2C3=O)ccc1O (stereo not shown) | MTT | 72 h | pIC50 | < 3.00
C=CCN1C(=O)C(=Nc2cccc(C)c2)c2ccccc21 | MTT | 48 h | pIC50 | < 4.00
C(=N\Nc1cc(N/N=C/c2cccc3cccnc23)nc(-c2ccccc2)n1)/c1cccc2cccnc12 | MTT | 48 h | pIC50 | 4.98
C[C@H]1[C@H](C)CC[C@]2(C)CC[C@]3(C)C(=CC(=O)[C@@H]4[C@@]5(C)CC[C@@H](O)[C@](C)(C(=O)NCc6cn(-c7ccc(F)cc7)nn6)[C@@H]5CC[C@]43C)[C@H]12 | MTT | 24 h | pIC50 | 4.12
CC(C)c1cccc(C(C)C)c1N=C1C(=O)N(Cc2cccc(Cl)c2)c2ccccc21 | MTT | 48 h | pIC50 | 4.33
COc1cc([C@@H]2c3cc4c(cc3[C@@H](O[C@@H]3O[C@@H]5CO[C@@H](C)O[C@H]5[C@H](O)[C@H]3O)[C@H]3COC(=O)[C@H]23)OCO4)cc(OC)c1O | MTT | 48 h | pIC50 | 4.96
O=C(O)c1c[nH]c2ccc(Oc3ccccc3)cc2c1=O | MTT | 48 h | pIC50 | 3.54
O=[N+]([O-])c1cc(Br)c(O)c(C=NNc2ccc(C(F)(F)F)cc2)c1 | MTT | 24 h | pIC50 | 5.10
O=C(C=Cc1cccs1)c1ccc(OCCOc2ccc(C(=O)C=Cc3cccs3)cc2)cc1 | MTT | 48 h | pIC50 | 5.10
C[C@H]1[C@H](C)CC[C@]2(C)CC[C@]3(C)C(=CC(=O)[C@@H]4[C@@]5(C)CC[C@@H](O)[C@](C)(C(=O)NCc6cn(-c7ccccc7C(F)(F)F)nn6)[C@@H]5CC[C@]43C)[C@H]12 | MTT | 24 h | pIC50 | 4.08
